Screens as filed in PubChem.
This is a sample that favours compounds with a hit; in the whole collection about 3.7% have one here.
Beta2AR agonist: activates human beta-2 adrenergic receptor causing internalization; Am2.2-beta2AR cells, FAP receptor internalization, flow cytometry; 340,000 tested, 0.43% active; P07550; response, % (concentration not given with the values);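 active means response above a set limit, near 3 SD of response in nonfluorescent compounds, cut at about 42% in these data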
Target sequence (P07550 whole entry, looked up): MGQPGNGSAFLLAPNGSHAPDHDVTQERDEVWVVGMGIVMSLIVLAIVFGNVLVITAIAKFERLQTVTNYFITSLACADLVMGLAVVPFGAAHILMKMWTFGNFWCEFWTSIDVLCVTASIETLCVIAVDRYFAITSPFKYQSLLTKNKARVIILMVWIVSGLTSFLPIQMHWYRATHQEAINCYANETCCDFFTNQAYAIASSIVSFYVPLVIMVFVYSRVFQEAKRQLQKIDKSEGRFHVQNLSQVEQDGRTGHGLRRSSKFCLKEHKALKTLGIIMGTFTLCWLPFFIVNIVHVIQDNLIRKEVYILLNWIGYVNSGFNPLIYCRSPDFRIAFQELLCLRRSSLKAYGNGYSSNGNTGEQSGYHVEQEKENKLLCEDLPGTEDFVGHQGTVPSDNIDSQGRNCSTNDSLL
UPR CHOP act: apoptotic UPR (CHOP) activation | CHO-CHOP luciferase reporter, luminescence; percent of tunicamycin response over DMSO baseline | activation, % at 10 µM | 330,000 tested, 0.34% active;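 active means at 10 µM dose, activation of 40% or more, normalized to positive control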
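System: CHO-CHOP luciferase reporter cell line | Buffer or medium: F12 medium containing 10% fetal bovine serum | Doses: One dose, 10 µM in 0.5% DMSO | Times: 6 h compound exposure at 37 °C after overnight seeding | Signal: Luciferase luminescence | Read-out: % activation vs tunicamycin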
Dynein transport: dynein cargo transport inhibition | 3617.4 mouse cells, GR-EGFP nuclear translocation imaging; test concentration mostly 20 µM; stimulated with dexamethasone, 1 µM; active compounds read low | z-score, hits read low | 220,000 tested, 0.47% active;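 active means plate z-score of nuclear minus cytoplasmic receptor signal below a set negative limit, without overly bright fluorescence or cell loss, cut at about -3.5 in these data, passing the limit was not always enough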;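 further: z-score of nuclear minus cytoplasmic ring GR-EGFP intensity difference per well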
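Schedule: 48 h induction, then 1 h compound, then 30 min agonist, 37 °C. Buffer or medium: tetracycline-free induction medium containing charcoal-stripped FBS. Reagent: 1.0 µM final dexamethasone stimulus. Evaluation: nuclear versus cytoplasmic GR-EGFP signal, averaged per well. Signal: high-content fluorescence imaging after fixation.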
UPR XBP1 act: adaptive UPR (XBP1) activation | CHO-XBP1 luciferase reporter, IRE1-XBP1 UPR activation, luminescence; percent of tunicamycin response, DMSO as zero | activation, % at 20 µM | 330,000 tested, 0.33% active | AID 463104;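 active means versus positive control, 20 µM dose yields 30% or more activation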
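Material: CHO cell line with stable XBP1 luciferase reporter; schedule: 16-18 h cell attachment at 37 °C, then 6 h compound exposure; signal: glow luminescence from Steady-Glo reagent; medium: serum-containing F12 medium, 10% FBS; benchmarks: tunicamycin 10 µg/mL and vehicle-only wells; read-out: percent activation relative to tunicamycin reference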
MDM2 E3 inh: Mdm2 E3 ligase (human) inhibition; Q00987; cell-based MDM2 ubiquitination luciferase reporter, 2 h; 0 = plate control, 100 = twice control, blank-subtracted; signal enhancement, % at 5 µM; 210,000 tested, 0.11% active; AID 1230;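 active means signal enhancement of 30% or more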;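 further: luminescence tracks abundance of the self-degrading MDM2-luciferase fusion protein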
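Assay system: stable mammalian line carrying autodegrading MDM2–luciferase fusion reporter; amount: 2000 cells seeded into each well; buffer or medium: DMEM; benchmarks: plate control and blank wells; signal: luciferase luminescence; timing: 2 h compound exposure at 37 °C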
Mdm2 MdmX PPI: inhibitors of human Mdm2/MdmX interaction; inhibition, % at 8 µM; 330,000 tested, 3% active; AID 485346; O15151+Q00987; SaOS-2 split-luciferase Mdm2/MdmX complementation, luminescence;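 active means inhibition of at least 50% at 8 µM in the primary screen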
Mdm2-MdmX conf: human Mdm2/MdmX binding inhibition, confirmed; shares compounds with Mdm2 MdmX PPI; luminescent assay; inhibition, % at 8 µM; 10,000 tested, 55% active; AID 489028; in the data active means inhibition above about 40%
Full FLuc ctr: full-length luciferase inhibition in Mdm2/MdmX counter-screen. AID 504607. SaOS-2 full-length luciferase counterscreen, luminescence. 6,200 tested, 77% active. inhibition, % at 8 µM. shares compounds with Mdm2 MdmX PPI;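 active means mean inhibition at 8 µM reaching about 37%, which flags the compound as non-specific, limit read from the data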;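 further: p53-null SaOS-2 cells with luciferase driven by a doxycycline-inducible promoter; compound on cells about two nights before reading with doxycycline added after day one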
Of the large screens only hits and unclear results are named; the others gave an inactive call (follow-up assays come after a bar, where shown).

N#Cc1ccccc1S(=O)(=O)N1CCN(C(=O)[C@@H]2CCCN2C(=O)c2cccs2)CC1	none (no result: Dynein transport, MDM2 E3 inh)
COc1ccc2nc3oc(C(=O)NC4CCN(Cc5ccccc5)CC4)cc3cc2c1	Mdm2 MdmX PPI 98.2 | Mdm2-MdmX conf 90.5 | Full FLuc ctr inactive
Cc1cc2cc(C#N)c(SCC(=O)Nc3nonc3C)nc2cc1C	Mdm2 MdmX PPI 69 (no result: Dynein transport, MDM2 E3 inh) | Mdm2-MdmX conf inactive
Cc1cccc(N(C)S(=O)(=O)c2c[nH]c3ccc([N+](=O)[O-])cc23)c1	none (no result: Dynein transport, MDM2 E3 inh)
Cc1nc(-n2[nH]c3c(c2=O)CCCC3)[nH]c(=O)c1Cc1ccccc1	Mdm2 MdmX PPI 58.1 | Mdm2-MdmX conf 64.2 | Full FLuc ctr inactive
CCOc1ccc(CCNC(=O)Cn2ncn3nc(-c4ccc(OC)cc4)cc3c2=O)cc1OCC	Mdm2 MdmX PPI 59 (no result: Dynein transport, MDM2 E3 inh) | Mdm2-MdmX conf inactive
CC(NC(=O)Nc1nnc(C(F)(F)F)s1)(C(F)(F)F)C(F)(F)F	Mdm2 MdmX PPI 95 | Mdm2-MdmX conf 59 | Full FLuc ctr inactive
CC(=O)c1ccccc1OCC(O)CN1CCN(CCN2C(=O)c3cccc4cccc(c34)C2=O)CC1 (centres undefined)	none (no result: MDM2 E3 inh)
COC(=O)c1cn(NC(=O)c2ccc([N+](=O)[O-])cc2Cl)c(=O)c2ccccc12	none
Cn1cccc1C(=O)NC(=O)COC(=O)c1ccc(S(C)(=O)=O)c([N+](=O)[O-])c1	Mdm2 MdmX PPI 64 (no result: Dynein transport, MDM2 E3 inh) | Mdm2-MdmX conf inactive | Full FLuc ctr 40
Oc1ccc(C23CCCC2C2(CCCC2)c2ccc(O)cc2O3)c(O)c1 (centres undefined)	none (no result: Dynein transport, MDM2 E3 inh)
Cc1nc(NC(=O)CSc2nc3cccnc3n2C2CCCCC2)sc1C	Mdm2 MdmX PPI 57 | Mdm2-MdmX conf inactive | Full FLuc ctr 96
O=C(NCCc1ccccc1)C1COc2ccccc2O1 (centres undefined)	none (no result: Dynein transport, MDM2 E3 inh)
CC(C)c1cc(C(C)C)c(S(=O)(=O)N2c3ccccc3[C@@]3(Br)C[C@H]4C(=O)N[C@@H](Cc5ccccc5)C(=O)N4[C@@H]23)c(C(C)C)c1	Mdm2 MdmX PPI 59 (no result: Beta2AR agonist, Dynein transport, MDM2 E3 inh) | Mdm2-MdmX conf inactive | Full FLuc ctr 106
COc1ccc(Nc2nc(-c3ccccc3F)nc3ccccc23)cc1OC	Mdm2 MdmX PPI 55 (no result: Dynein transport, MDM2 E3 inh) | Mdm2-MdmX conf inactive
COc1cccc(OCC(O)CN2CCC(CN3C(=O)c4cccc5cccc(c45)C3=O)CC2)c1 (centres undefined)	none
O=C(Cn1[nH]c(=O)c2ccccc2c1=O)NCCN1C(=O)S/C(=C\c2ccccc2)C1=O	none (no result: Dynein transport, MDM2 E3 inh)
COc1cccc(N/C(N)=N/c2nc(CSc3ccccn3)cc(=O)[nH]2)c1	Mdm2 MdmX PPI 52 (no result: Beta2AR agonist) | Mdm2-MdmX conf 49 | Full FLuc ctr 79
COc1ccc(NC(=O)CSc2nnc(NC(=O)C3CCC3)s2)c(OC)c1	none (no result: Dynein transport, MDM2 E3 inh)
c1ccc2sc(NC3=NCN(C4CCCCC4)CN3)nc2c1	none
O=S(=O)(Nc1ncccn1)c1ccc(-n2cnnn2)cc1	none
N#CC1=C(N)N2C(=C(C#N)C1c1ccc(Br)cc1)Nc1ccccc12 (centres undefined)	Mdm2 MdmX PPI 96.4 (no result: Beta2AR agonist) | Mdm2-MdmX conf 95.3 | Full FLuc ctr 53.0
COc1ccc(CCNC(=O)C(=O)N/N=C/c2cccs2)cc1OC	none
Oc1c(N=NC(=S)Nc2ccccc2F)c2ccccc2n1Cc1cccc(Cl)c1	Mdm2 MdmX PPI 58.6 | Mdm2-MdmX conf inactive
COc1ccc(NC(=O)Cn2ncn3nc(-c4ccc(OC)cc4)cc3c2=O)cc1	Mdm2 MdmX PPI 80 (no result: Dynein transport, MDM2 E3 inh) | Mdm2-MdmX conf inactive | Full FLuc ctr 90
C[C@@H](C[C@@H](O)[C@H](O)C(C)(C)O)[C@@H]1CC[C@]2(C)C3=CC[C@H]4C(C)(C)C(=O)CC[C@]4(C)[C@H]3CC[C@@]12C	Mdm2 MdmX PPI 51 (no result: MDM2 E3 inh) | Mdm2-MdmX conf 40 | Full FLuc ctr 96
O=C(c1ccc(S(=O)(=O)Cc2cc(F)ccc2F)c([N+](=O)[O-])c1)N1CCCCC1	none
Cc1cccc(Cn2c(O)c(N=NC(=S)Nc3ccccc3F)c3ccccc32)c1	Mdm2 MdmX PPI 62.7 | Mdm2-MdmX conf 41.9 | Full FLuc ctr 54.4
